ChEMBL document CHEMBL2412970, “Synthesis and anticancer activity of 2,4-disubstituted furo[3,2-b]indole derivatives” (Eur J Med Chem, 2013)

Assays:
[1] = system: HL-60; test: Cytotoxicity against human HL60 cells after 48 hrs by MTT assay; type: functional, cell-based; settings: HL-60, 48 h
Outline: (§1)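 Cells were treated with a range of concentrations for 48 h. Viability was read by MTT: formazan was dissolved in DMSO and absorbance read at 570 nm. Untreated or 0.1% DMSO cells served as control. Data are mean from three independent experiments. HL-60, H460 and COLO 205 were kept in RPMI-1640 with 10% FBS and penicillin/streptomycin.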

[2] = system: COLO 205; test: Cytotoxicity against human COLO205 cells after 48 hrs by MTT assay; type: functional, cell-based; settings: COLO 205, 48 h; outline: as §1
[3] = Cytotoxicity against human H460 cells after 48 hrs by MTT assay; type: functional, cell-based; settings: NCI-H460, 48 h; outline: as §1
[4] = system: A498; test: Cytotoxicity against human A498 cells after 48 hrs by MTT assay; type: functional, cell-based; settings: A498, 48 h
[5] = Cytotoxicity against human Hep3B cells after 48 hrs by MTT assay; type: functional, cell-based, Hep 3B2
[6] = system: Detroit 551; test: Cytotoxicity against human Detroit 551 cells after 48 hrs by MTT assay; type: cell-based; settings: Detroit 551, 48 h
[7] = system: A498; test: Ratio of YC-1 IC50 to compound IC50 for human A498 cells after 48 hrs by MTT assay; type: functional

Row | SMILES | IC50 [1] [µM] | IC50 [2] [µM] | IC50 [3] [µM] | IC50 [4] [µM] | IC50 [5] [µM] | IC50 [6] [µM] | Ratio IC50 [7]
1 | COC(=O)c1cccc(Cn2c3ccccc3c3oc(C(=O)OC)cc32)c1 | 16.5 | > 50 | > 50 | > 50 | 50 | > 50 | 
2 | COC(=O)c1cc2c(o1)c1ccccc1n2Cc1ccccc1 | > 50 | > 50 | > 50 | > 50 | > 50 | > 50 | 
3 | O=C(O)c1cc2[nH]c3ccccc3c2o1 | > 50 | > 50 | > 50 | > 50 | > 50 | > 50 | 
4 | COC(=O)c1cc2c(o1)c1ccccc1n2Cc1ccc(Cl)cc1 | > 50 | > 50 | > 50 | > 50 | > 50 | > 50 | 
5 | COC(=O)c1cc2c(o1)c1ccccc1n2Cc1ccc(C(=O)OC)s1 | > 50 | > 50 | > 50 | > 50 | > 50 | > 50 | 
6 | O=C(O)c1cc2c(o1)c1ccccc1n2Cc1ccccc1 | > 50 | > 50 | > 50 | > 50 | > 50 | > 50 | 
7 | COC(=O)c1cc2c(o1)c1ccccc1n2C | > 50 | > 50 | 50 | > 50 | > 50 | > 50 | 
8 | OCc1ccc(Cn2c3ccccc3c3oc(CO)cc32)cc1 | > 50 | > 50 | > 50 | 0.47 | > 50 | > 50 | 
9 | COc1ccccc1Cn1c2ccccc2c2oc(CO)cc21 | 13.3 | 28.3 | 30.8 | 4.3 | 24.6 | 60.5 | 
10 | CCn1c2ccccc2c2oc(C(=O)O)cc21 | > 50 | > 50 | > 50 | > 50 | > 50 | > 50 | 
11 | COC(=O)c1cc2c(o1)c1ccccc1n2Cc1ccc(OC)cc1 | > 50 | > 50 | > 50 | > 50 | 58.6 | > 50 | 
12 | COC(=O)c1ccc(Cn2c3ccccc3c3oc(C(=O)OC)cc32)cc1 | > 50 | > 50 | > 50 | > 50 | > 50 | > 50 | 
13 | OCc1cc2c(o1)c1ccccc1n2Cc1ccccc1Cl | 16.8 | 26.7 | 30.5 | 5.5 | 43.1 | > 50 | 
14 | OCc1cccc(Cn2c3ccccc3c3oc(CO)cc32)c1 | > 50 | > 50 | > 50 | 0.37 | 50 | > 50 | 
15 | COc1cccc(Cn2c3ccccc3c3oc(CO)cc32)c1 | 35.4 | 31.9 | 52 | 0.33 | 31.9 | > 50 | 
16 | COC(=O)c1ccc(Cn2c3ccccc3c3oc(C(=O)OC)cc32)o1 | 50 | > 50 | > 50 | > 50 | > 50 | > 50 | 
17 | OCc1cc2c(o1)c1ccccc1n2Cc1ccccc1F | > 50 | 40.9 | > 50 | 0.43 | 50 | > 50 | 
18 | OCc1ccc(-c2nn(Cc3ccccc3)c3ccccc23)o1 |  |  |  | 0.37 |  |  | 
19 | COC(=O)c1cc2c(o1)c1ccccc1n2Cc1ccc(C(=O)OC)[se]1 | > 25 | > 50 | > 25 | > 50 | > 25 | > 25 | 
20 | OCc1cc2c(o1)c1ccccc1n2Cc1ccc(CO)s1 | > 50 | > 50 | > 50 | 0.69 | > 50 | > 50 | 
21 | COC(=O)c1cc2c(o1)c1ccccc1n2Cc1ccccc1F | > 50 | > 50 | > 50 | > 50 | > 50 | > 50 | 

Row | SMILES | IC50 [1] [µM] | IC50 [2] [µM] | IC50 [3] [µM] | IC50 [4] [µM] | IC50 [5] [µM] | IC50 [6] [µM] | Ratio IC50 [7]
22 | OCc1cc2c(o1)c1ccccc1n2Cc1ccc2c(c1)OCO2 | > 50 | > 50 | > 50 | 0.27 | > 50 | > 50 | 
23 | CCn1c2ccccc2c2oc(CO)cc21 | > 50 | > 50 | 50 | 3.7 | > 50 | > 50 | 
24 | COC(=O)c1cc2c(o1)c1ccccc1n2Cc1ccccc1Cl | > 50 | > 25 | > 50 | > 50 | > 50 | > 50 | 
25 | OCc1cc2c(o1)c1ccccc1n2Cc1cccc(F)c1 | 25 | > 50 | 50 | 0.59 | 44 | > 50 | 
26 | Cn1c2ccccc2c2oc(CO)cc21 | > 50 | > 50 | 50 | 4.6 | > 50 | > 50 | 
27 | OCc1cc2c(o1)c1ccccc1n2Cc1cccc(Cl)c1 | 14.7 | 26.4 | 50 | 1.1 | 29.8 | > 50 | 
28 | OCc1cc2c(o1)c1ccccc1n2Cc1ccc(Cl)cc1 | 38.9 | 8.1 | 31.3 | 0.79 | 36.2 | 44.4 | 
29 | COC(=O)c1cc2c(o1)c1ccccc1n2Cc1cccc(OC)c1 | > 50 | > 50 | > 50 | > 50 | > 50 | > 50 | 
30 | Cn1c2ccccc2c2oc(C(=O)O)cc21 | > 50 | > 50 | > 50 | > 50 | > 50 | > 50 | 
31 | OCc1cc2[nH]c3ccccc3c2o1 | > 50 | > 50 | > 50 | 21.8 | > 50 | > 50 | 
32 | OCc1cc2c(o1)c1ccccc1n2Cc1ccc(F)cc1 | > 50 | 35.9 | 36.7 | 0.69 | 44.2 | > 50 | 
33 | COC(=O)c1cc2c(o1)c1ccccc1n2Cc1cccc(F)c1 | > 50 | > 50 | > 50 | > 50 | > 50 | > 50 | 
34 | COC(=O)c1cc2[nH]c3ccccc3c2o1 | > 50 | > 50 | > 50 | > 50 | > 50 | > 50 | 
35 | COc1ccc(Cn2c3ccccc3c3oc(CO)cc32)cc1 | 54.5 | 29.8 | 42.9 | 0.36 | 45.9 | > 50 | 
36 | COC(=O)c1cc2c(o1)c1ccccc1n2Cc1ccc(F)cc1 | > 50 | > 50 | > 50 | > 50 | > 50 | > 50 | 
37 | CCn1c2ccccc2c2oc(C(=O)OC)cc21 | > 50 | > 50 | > 50 | > 50 | > 50 | > 50 | 
38 | COC(=O)c1cc2c(o1)c1ccccc1n2Cc1ccccc1OC | 25.1 | 32.9 | > 50 | > 50 | 50 | > 50 | 
39 | OCc1cc2c(o1)c1ccccc1n2Cc1ccccc1 | > 50 | 30.6 | > 50 | 0.24 | 50 | > 50 | 1.5
40 | COC(=O)c1cc2c(o1)c1ccccc1n2Cc1ccc2c(c1)OCO2 | > 50 | > 50 | > 50 | > 50 | > 50 | > 50 | 
41 | COC(=O)c1cc2c(o1)c1ccccc1n2Cc1cccc(Cl)c1 | > 50 | > 50 | > 50 | > 50 | > 50 | > 50 | 
42 | OCc1cc2c(o1)c1ccccc1n2Cc1ccc(CO)[se]1 | > 50 | > 50 | > 50 | 0.23 | > 50 | > 50 | 1.5
